Assays:
Type in all cases: ADME, organism-based
Stomach [1] = experiment: Drug concentration in female Lister Hooded pigmented rat stomach assessed as radioactivity per gram of tissue at 20 mg/kg administered as single dose via gastric gavage measured after 24 hrs by autoradiographic analysis; set-up: dose 20 mg/kg, dosed compound name [14C]Sunitinib; settings: in vivo, po
Method in brief: (§1)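 Lister Hooded (pigmented) rats, ca 7-8 weeks old, acclimated 7 days, given [14C]sunitinib L-malate by gastric gavage at 20 mg/kg (15 mg freebase/kg, 100 µCi/kg). One male and one female killed by CO2 at 24, 72, 168 and 336 h. Carcasses frozen in solid CO2/hexane and embedded in frozen cellulose. 30 µm sagittal cryosections were freeze-dried. Tissue radioactivity measured by quantitative whole-body autoradiography against calibration standards, with background subtracted.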

Stomach [2] = experiment: Drug concentration in male albino rat stomach assessed as radioactivity per gram of tissue at 20 mg/kg administered as single dose via gastric gavage measured after 3 hrs by autoradiographic analysis; set-up: dose 20 mg/kg, dosed compound name [14C]Sunitinib; settings: in vivo, po
Liver = experiment: Drug concentration in female albino rat liver assessed as radioactivity per gram of tissue at 20 mg/kg administered as single dose via gastric gavage measured after 6 hrs by autoradiographic analysis; set-up: dose 20 mg/kg, dosed compound name [14C]Sunitinib; settings: in vivo, po
Method in brief: (§2)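 Sprague Dawley albino rats, ca 7-8 weeks old, dosed once by gastric gavage with [14C]sunitinib L-malate (15 mg freebase/kg, 100 µCi/kg). One male and one female killed by CO2 at 3, 6, 24, 72 and 168 h. Carcasses frozen in solid CO2/hexane, embedded and cut into 30 µm sagittal sections, then freeze-dried. Radioactivity quantified by whole-body autoradiography against standards by regression, background subtracted.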

Zone of skin [3] = experiment: Drug concentration in female Lister Hooded pigmented rat abdomen skin assessed as radioactivity per gram of tissue at 20 mg/kg administered as single dose via gastric gavage measured after 336 hrs by autoradiographic analysis; set-up: dose 20 mg/kg, dosed compound name [14C]Sunitinib; settings: in vivo, po
Method in brief: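 Pigmented Lister Hooded rats, 7-8 weeks old, received [14C]sunitinib L-malate by gavage at 20 mg/kg (15 mg freebase/kg, 100 µCi/kg). One rat per sex was killed by CO2 at each of 24, 72, 168 and 336 h. Carcasses were frozen in solid CO2/hexane and cut into 30 µm sagittal sections, then freeze-dried. Tissue radioactivity was quantified by whole-body autoradiography calibrated against standards by regression (LOQ 0.04–0.06 µg eq/g).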

Adrenal [4] = experiment: Drug concentration in male albino rat adrenal assessed as radioactivity per gram of tissue at 20 mg/kg administered as single dose via gastric gavage measured after 3 hrs by autoradiographic analysis; set-up: dose 20 mg/kg, dosed compound name [14C]Sunitinib; settings: in vivo, po
[5] = Drug concentration in male albino rat skeletal muscle assessed as radioactivity per gram of tissue at 20 mg/kg administered as single dose via gastric gavage measured after 3 hrs by autoradiographic analysis; set-up: dose 20 mg/kg, dosed compound name [14C]Sunitinib; settings: in vivo, po
Zone of skin [6] = experiment: Drug concentration in male Lister Hooded pigmented rat abdomen skin assessed as radioactivity per gram of tissue at 20 mg/kg administered as single dose via gastric gavage measured after 24 hrs by autoradiographic analysis; set-up: dose 20 mg/kg, dosed compound name [14C]Sunitinib; settings: in vivo, po
Large intestine = experiment: Drug concentration in female albino rat large intestine assessed as radioactivity per gram of tissue at 20 mg/kg administered as single dose via gastric gavage measured after 3 hrs by autoradiographic analysis; set-up: dose 20 mg/kg, dosed compound name [14C]Sunitinib; settings: in vivo, po; method in brief: as §2
Zone of skin [7] = experiment: Drug concentration in male Lister Hooded pigmented rat abdomen skin assessed as radioactivity per gram of tissue at 20 mg/kg administered as single dose via gastric gavage measured after 72 hrs by autoradiographic analysis; set-up: dose 20 mg/kg, dosed compound name [14C]Sunitinib; settings: in vivo, po
Heart = experiment: Drug concentration in female albino rat heart assessed as radioactivity per gram of tissue at 20 mg/kg administered as single dose via gastric gavage measured after 6 hrs by autoradiographic analysis; set-up: dose 20 mg/kg, dosed compound name [14C]Sunitinib; settings: in vivo, po; method in brief: as §2
Kidney [8] = experiment: Drug concentration in female albino rat kidney assessed as radioactivity per gram of tissue at 20 mg/kg administered as single dose via gastric gavage measured after 24 hrs by autoradiographic analysis; set-up: dose 20 mg/kg, dosed compound name [14C]Sunitinib; settings: in vivo, po; method in brief: as §2
Kidney [9] = experiment: Drug concentration in male albino rat kidney assessed as radioactivity per gram of tissue at 20 mg/kg administered as single dose via gastric gavage measured after 6 hrs by autoradiographic analysis; set-up: dose 20 mg/kg, dosed compound name [14C]Sunitinib; settings: in vivo, po
Stomach [10] = experiment: Drug concentration in male albino rat stomach assessed as radioactivity per gram of tissue at 20 mg/kg administered as single dose via gastric gavage measured after 6 hrs by autoradiographic analysis; set-up: dose 20 mg/kg, dosed compound name [14C]Sunitinib; settings: in vivo, po
[11] = Drug concentration in male Lister Hooded pigmented rat uveal tract assessed as radioactivity per gram of tissue at 20 mg/kg administered as single dose via gastric gavage measured after 24 hrs by autoradiographic analysis; set-up: dose 20 mg/kg, dosed compound name [14C]Sunitinib; settings: in vivo, po
Blood = experiment: Drug concentration in female Lister Hooded pigmented rat blood assessed as radioactivity per gram of tissue at 20 mg/kg administered as single dose via gastric gavage measured after 24 hrs by autoradiographic analysis; set-up: dose 20 mg/kg, dosed compound name [14C]Sunitinib; settings: in vivo, po; method in brief: as §1
Rattus norvegicus = experiment: Tmax as total radioactivity in female Sprague-Dawley rat plasma at 15 mg/kg, po administered as single dose by LC/MS/MS analysis; set-up: dose 15 mg/kg, dosed compound name [14C]Sunitinib, route oral; settings: in vivo
Adrenal [12] = experiment: Drug concentration in female Lister Hooded pigmented rat adrenal assessed as radioactivity per gram of tissue at 20 mg/kg administered as single dose via gastric gavage measured after 336 hrs by autoradiographic analysis; set-up: dose 20 mg/kg, dosed compound name [14C]Sunitinib; settings: in vivo, po; method in brief: as §1
Zone of skin [13] = experiment: Drug concentration in male albino rat abdomen skin assessed as radioactivity per gram of tissue at 20 mg/kg administered as single dose via gastric gavage measured after 3 hrs by autoradiographic analysis; set-up: dose 20 mg/kg, dosed compound name [14C]Sunitinib; settings: in vivo, po
[14] = Drug concentration in male Lister Hooded pigmented rat lachrymal gland assessed as radioactivity per gram of tissue at 20 mg/kg administered as single dose via gastric gavage measured after 24 hrs by autoradiographic analysis; set-up: dose 20 mg/kg, dosed compound name [14C]Sunitinib; settings: in vivo, po
[15] = Drug concentration in male albino rat pituitary gland assessed as radioactivity per gram of tissue at 20 mg/kg administered as single dose via gastric gavage measured after 168 hrs by autoradiographic analysis; set-up: dose 20 mg/kg, dosed compound name [14C]Sunitinib; settings: in vivo, po
[16] = Drug concentration in female albino rat bone marrow assessed as radioactivity per gram of tissue at 20 mg/kg administered as single dose via gastric gavage measured after 24 hrs by autoradiographic analysis; set-up: dose 20 mg/kg, dosed compound name [14C]Sunitinib; settings: in vivo, po
Method in brief: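 Sprague Dawley (albino) rats, ca 7-8 weeks old, received a single gastric-gavage dose of [14C]sunitinib L-malate at 20 mg/kg (15 mg freebase/kg, 100 µCi/kg). One animal per sex killed by CO2 at 3, 6, 24, 72 and 168 h, then frozen in CO2/hexane. 30 µm sagittal sections were cut and freeze-dried. Radioactivity per gram quantified by whole-body autoradiography using regression against standards. LOQ 0.04–0.06 µg freebase equiv/g.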

[17] = Drug concentration in male albino rat testis assessed as radioactivity per gram of tissue at 20 mg/kg administered as single dose via gastric gavage measured after 168 hrs by autoradiographic analysis; set-up: dose 20 mg/kg, dosed compound name [14C]Sunitinib; settings: in vivo, po
Thymus [18] = experiment: Drug concentration in female Lister Hooded pigmented rat thymus assessed as radioactivity per gram of tissue at 20 mg/kg administered as single dose via gastric gavage measured after 24 hrs by autoradiographic analysis; set-up: dose 20 mg/kg, dosed compound name [14C]Sunitinib; settings: in vivo, po; method in brief: as §1
Small intestine = experiment: Drug concentration in female Lister Hooded pigmented rat small intestine assessed as radioactivity per gram of tissue at 20 mg/kg administered as single dose via gastric gavage measured after 24 hrs by autoradiographic analysis; set-up: dose 20 mg/kg, dosed compound name [14C]Sunitinib; settings: in vivo, po; method in brief: as §1
[19] = Drug concentration in female Lister Hooded pigmented rat preputial gland assessed as radioactivity per gram of tissue at 20 mg/kg administered as single dose via gastric gavage measured after 24 hrs by autoradiographic analysis; set-up: dose 20 mg/kg, dosed compound name [14C]Sunitinib; settings: in vivo, po; method in brief: as §1
Thymus [20] = experiment: Drug concentration in female albino rat thymus assessed as radioactivity per gram of tissue at 20 mg/kg administered as single dose via gastric gavage measured after 3 hrs by autoradiographic analysis; set-up: dose 20 mg/kg, dosed compound name [14C]Sunitinib; settings: in vivo, po
[21] = Drug concentration in female albino rat skeletal muscle assessed as radioactivity per gram of tissue at 20 mg/kg administered as single dose via gastric gavage measured after 24 hrs by autoradiographic analysis; set-up: dose 20 mg/kg, dosed compound name [14C]Sunitinib; settings: in vivo, po

Question: Which Radiolabel recovery (Stomach [1]) does the source give for `CCN(CC)CCNC(=O)c1c(C)[nH]c(/[14CH]=C2\C(=O)Nc3ccc(F)cc32)c1C.O=C(O)C[C@H](O)C(=O)O` here?
Answer: Its Radiolabel recovery is 0.64 ugequiv.

Question: What about the Radiolabel recovery (Stomach [2]) of the same molecule?
Answer: Its Radiolabel recovery is 10.15 ugequiv.

Question: And the Radiolabel recovery (Liver)?
Answer: The Radiolabel recovery was 15.16 ugequiv.

Question: And the Radiolabel recovery (Zone of skin [3])?
Answer: Its Radiolabel recovery is 0.36 ugequiv.

Question: What about the Radiolabel recovery (Adrenal [4]) of the same molecule?
Answer: Its Radiolabel recovery is 25.22 ugequiv.

Question: And the Radiolabel recovery [5]?
Answer: The Radiolabel recovery was 2.92 ugequiv.

Question: What about the Radiolabel recovery (Zone of skin [6]) of the same molecule?
Answer: The Radiolabel recovery was 5.57 ugequiv.

Question: And the Radiolabel recovery (Large intestine)?
Answer: The Radiolabel recovery was 7 ugequiv.

Question: And the Radiolabel recovery (Zone of skin [7])?
Answer: Its Radiolabel recovery is 0.64 ugequiv.

Question: And the Radiolabel recovery (Heart)?
Answer: Its Radiolabel recovery is 6.18 ugequiv.

Question: And the Radiolabel recovery (Kidney [8])?
Answer: Its Radiolabel recovery is 4.79 ugequiv.

Question: And the Radiolabel recovery (Kidney [9])?
Answer: The Radiolabel recovery was 9.43 ugequiv.

Question: What about the Radiolabel recovery (Stomach [10]) of the same molecule?
Answer: The Radiolabel recovery was 9.3 ugequiv.

Question: And the Radiolabel recovery [11]?
Answer: The Radiolabel recovery was 18.79 ugequiv.

Question: What about the Radiolabel recovery (Blood) of the same molecule?
Answer: The Radiolabel recovery was 0.14 ugequiv.

Question: What about the Tmax (Rattus norvegicus) of the same molecule?
Answer: Its Tmax is 6 h.

Question: And the Radiolabel recovery (Adrenal [12])?
Answer: Its Radiolabel recovery is 0.66 ugequiv.

Question: And the Radiolabel recovery (Zone of skin [13])?
Answer: Its Radiolabel recovery is 2.81 ugequiv.

Question: And the Radiolabel recovery [14]?
Answer: Its Radiolabel recovery is 0.94 ugequiv.

Question: What about the Radiolabel recovery [15] of the same molecule?
Answer: Its Radiolabel recovery is 0.76 ugequiv.

Question: And the Radiolabel recovery [16]?
Answer: Its Radiolabel recovery is 1.21 ugequiv.

Question: What about the Radiolabel recovery [17] of the same molecule?
Answer: Its Radiolabel recovery is 0.3 ugequiv.

Question: What about the Radiolabel recovery (Thymus [18]) of the same molecule?
Answer: The Radiolabel recovery was 0.88 ugequiv.

Question: And the Radiolabel recovery (Small intestine)?
Answer: The Radiolabel recovery was 1.16 ugequiv.

Question: And the Radiolabel recovery [19]?
Answer: The Radiolabel recovery was 4.5 ugequiv.

Question: What about the Radiolabel recovery (Thymus [20]) of the same molecule?
Answer: The Radiolabel recovery was 9.36 ugequiv.

Question: And the Radiolabel recovery [21]?
Answer: The Radiolabel recovery was 0.33 ugequiv.

Reference: ChEMBL document CHEMBL3525900, “Pharmacokinetics, distribution, and metabolism of [14C]sunitinib in rats, monkeys, and humans” (Drug Metab Dispos, 2012)
